Data published in paper PMC10558795 (Redox Biology, 2023).
Where a name gives a salt, the structure may show the parent alone. Read-outs that look alike come from different tables or passages of the source.

Experiments:
[1] = tested on: NRF2 activity (NQO1-YFP signal, CDDO-activated); assay: High-throughput screen and dose response: NRF2 activity; format: cell-based, human
How it was run: (§1)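 NQO1-YFP H1299 reporter cells (YFP in NQO1 intron 1, constitutive mCherry) were seeded 1000/well in 384-well plates and cultured overnight. Primary screen: 1 μM compound in 0.1% DMSO, one well each, with CDDO 200 nM and 0.1% DMSO controls. Retests used 10-point serial dilutions from 10 µM in triplicate, with brusatol control. Imaged at 0, 24, 48, 64 h (YFP = NRF2 activity, mCherry = viability); IC₅₀ by curve fit.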

NQO1-YFP H1299 cells = assay: Cell viability; format: cell-based, human
How it was run: as §1

KYSE70 cells = assay: High-content cytotoxicity screen; format: cell-based, human
How it was run: (§2)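 Cells were seeded at 1200/well in 384-well plates and cultured overnight. Test compound was added at […] serial dilution from 10 µM, in triplicate, for 3 days. Controls were 0.1% DMSO (negative), 30 µM benzethonium chloride and 0.1% Triton X-100 added just before staining (positive). Cells were stained with 0.5 µg/ml Hoechst and 100 nM YOYO1, four 4× images per well. Normalized total-cell and dead-cell percentages were fitted for IC₅₀.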

KYSE180 cells = assay: High-content cytotoxicity screen; format: cell-based, human
How it was run: as §2

[2] = tested on: NRF2 and NQO1 expression in NRF2^Mut-KYSE70 cells; assay: Western blotting of NRF2 and NQO1 expression in KYSE70 cells; format: cell-based, human
How it was run: (§3)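 Nuclear and cytosolic fractions prepared with an extraction kit, or whole-cell lysates in RIPA buffer. Proteins separated by SDS-PAGE, transferred to nitrocellulose, blocked and probed with primary antibody overnight at 4 °C. Chemiluminescence detected on film and quantified by densitometry; band data as mean ± SD, Student's t-test.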

[3] = tested on: NRF2 expression in NRF2^WT-KYSE450 cells; assay: NRF2 expression in KYSE450 cells; format: cell-based, human
How it was run: as §3

[4] = tested on: NRF2 and NQO1 expression in NRF2^Mut-KYSE180 cells; assay: Western blotting of NRF2 and NQO1 expression in KYSE180 cells; format: cell-based, human
How it was run: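 NRF2-mutant KYSE180 cells (37 °C, 5% CO₂) treated with test compound; nuclear and cytosolic fractions prepared with a nuclear extraction kit. Proteins separated by SDS-PAGE onto nitrocellulose, primary antibody overnight at 4 °C, chemiluminescence on film. Bands quantified by densitometry, mean ± SD, Student's t-test.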

[5] = tested on: human NRF2 target genes in KYSE70 cells; assay: RNAseq of KYSE70 cells; format: cell-based; settings: PYR 10 μM for 72 h, MIT 20 nM for 72 h
How it was run: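 Total RNA from treated and control cells made into Illumina libraries and sequenced (150 bp). Reads aligned to hg38 with RefSeq annotation and counted per gene; DEGs called by fold-change cut-off and corrected p-values. Gene set enrichment analysis performed; overall NRF2 target-gene mRNA level calculated on natural log scale.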

[6] = tested on: NFE2L2 mRNA and NRF2 target genes; assay: qPCR of NFE2L2 mRNA and NRF2 target genes; format: cell-based, human
How it was run: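 Gene expression quantified by real-time PCR using gene-specific primers and TaqMan probes on a 96-well real-time PCR system.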

[7] = tested on: ABCG2 and TOP2A expression; assay: ABCG2 and TOP2A expression in KYSE70 cells; format: cell-based, human
global translation = assay: Protein synthesis assay; format: cell-based, human; settings: KYSE70; PYR 10 μM, MIT 20 nM; CHX positive control
How it was run: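 KYSE70 cells (37 °C, 5% CO₂) seeded at 2000 cells/well in 96-well plates; exposed to test compound or cycloheximide (positive control) in triplicate. Global translation measured with a commercial protein synthesis assay kit per manufacturer's protocol; cells imaged on a high-content imager.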

NRF2-ARE binding = NRF2-ARE binding (Homo sapiens, UniProt Q16236, W24C); assay: ELISA-based TransAM NRF2-ARE binding assay with KYSE70 nuclear extracts
How it was run: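 TransAM ELISA: nuclear extract from untreated KYSE70 cells (20 μg/well) added to wells containing ARE oligonucleotide. Test compound, competitor or mutated competitor added, then 1 h incubation with mild agitation and washing. Anti-NRF2 antibody 1 h, then HRP-conjugated secondary antibody and substrate; A450nm read.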

NRF2 (NRF2^Mut-KYSE180) = NRF2 (NRF2^Mut-KYSE180) (Homo sapiens, UniProt Q16236, D77V); assay: CHX chase analysis of NRF2 half-life in KYSE180 cells; format: cell-based; settings: PYR 10 μM, MIT 20 nM
How it was run: (§4)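 Cells were grown in RPMI1640 GlutaMAX with 10% FBS and 1% penicillin/streptomycin at 37 °C, 5% CO₂. They were pre-incubated 4 h with test compound, then given 200 μg/ml cycloheximide to block protein synthesis. Cells were harvested at set time points after cycloheximide. Total lysates were run on SDS-PAGE and blotted for NRF2 and GAPDH, and band densities were used to calculate NRF2 half-life.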

NRF2 (NRF2^WT-KYSE450) = NRF2 (NRF2^WT-KYSE450) (Homo sapiens, UniProt Q16236); assay: CHX chase analysis of NRF2 half-life in KYSE450 cells; format: cell-based; settings: PYR 10 μM, MIT 20 nM
How it was run: as §4

[8] = 90 mg/m^2, intravenous injection, cited from earlier work
[9] = read-out: NRF2 inhibition (IC50), H1299-NQO1-YFP cells, CDDO-activated YFP signal
[10] = read-out: Cell viability (IC50), H1299-NQO1-YFP cells
[11] = read-out: Cell death (IC50), KYSE70, 3 days
[12] = read-out: Cell proliferation (IC50), KYSE70, 3 days
[13] = read-out: Cell death (IC50), KYSE180, 3 days
[14] = read-out: Cell proliferation (IC50), KYSE180, 3 days
[15] = Homo sapiens, NCI-H1299, read-out: NRF2 inhibition (IC50, μM)
[16] = Homo sapiens, NCI-H1299, read-out: Cell viability (IC50, μM)
[17] = Homo sapiens, KYSE-70, 72 h, read-out: Cell proliferation (IC50, μM)
[18] = Homo sapiens, KYSE-180, 72 h, read-out: Cell proliferation (IC50, μM)
[19] = Homo sapiens, KYSE-70, 72 h, read-out: Cell death (IC50, μM)

Sequence of NRF2 (NRF2^Mut-KYSE180) (Q16236 whole entry D77V): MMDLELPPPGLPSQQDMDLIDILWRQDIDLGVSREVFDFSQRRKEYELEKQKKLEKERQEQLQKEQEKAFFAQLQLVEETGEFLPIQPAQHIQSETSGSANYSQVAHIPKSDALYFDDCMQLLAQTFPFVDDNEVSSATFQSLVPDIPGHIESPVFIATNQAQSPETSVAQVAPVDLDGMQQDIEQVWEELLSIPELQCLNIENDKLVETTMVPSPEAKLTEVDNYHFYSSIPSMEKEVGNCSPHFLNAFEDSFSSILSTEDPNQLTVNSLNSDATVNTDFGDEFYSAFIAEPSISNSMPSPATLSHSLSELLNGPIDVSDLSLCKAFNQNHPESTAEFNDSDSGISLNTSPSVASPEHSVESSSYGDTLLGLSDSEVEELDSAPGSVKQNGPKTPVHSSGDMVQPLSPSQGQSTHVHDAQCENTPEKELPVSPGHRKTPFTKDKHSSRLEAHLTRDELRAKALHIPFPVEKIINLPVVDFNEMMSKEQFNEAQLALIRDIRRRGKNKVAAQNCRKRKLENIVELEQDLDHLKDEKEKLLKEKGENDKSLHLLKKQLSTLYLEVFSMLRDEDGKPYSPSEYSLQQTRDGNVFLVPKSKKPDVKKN
Sequence of NRF2-ARE binding (Q16236 whole entry W24C): as the sequence (Q16236 whole entry D77V) above, with W24C, V77D counted along it
Sequence of NRF2 (NRF2^WT-KYSE450) (Q16236 whole entry): as the sequence (Q16236 whole entry D77V) above, with V77D counted along it

CN1CC[C@@]2(C)c3cc(O)ccc3N(C)[C@@H]12 [Eseroline fumarate]
IC50 [1, 9]: 0.26 µM
IC50 (NQO1-YFP H1299 cells; [10]): > 10 µM
IC50 (KYSE70 cells; [11]): > 10 µM
IC50 (KYSE70 cells; [12]): 10 µM
IC50 (KYSE180 cells; [13]): > 10 µM
IC50 (KYSE180 cells; [14]): > 10 µM

CCC(NC(C)C)C(O)c1ccc(O)c(O)c1 (stereo not shown) [Isoetharine mesylate]
IC50 [1, 15]: 0.49 µM
IC50 (NQO1-YFP H1299 cells; [16]): > 10 µM
IC50 (KYSE70 cells; [17]): > 10 µM
IC50 (KYSE180 cells; [18]): > 10 µM

CCOc1ccc2c(c1)C(C)=CC(C)(C)N2 [Ethoxyquin]
IC50 [1, 15]: 0.29 µM
IC50 (NQO1-YFP H1299 cells; [16]): > 10 µM
IC50 (KYSE70 cells; [17]): > 10 µM
IC50 (KYSE180 cells; [18]): > 10 µM

CN(Cc1cnc2nc(N)nc(N)c2n1)c1ccc(C(=O)N[C@@H](CCC(=O)O)C(=O)O)cc1 [MTX, methotrexate]
NRF2 expression ([2]; NRF2^Mut-KYSE70 cells): significantly inhibited NRF2 expression
NRF2 expression [3]: significantly inhibited NRF2 expression

O=C1c2c(O)ccc(O)c2C(=O)c2c(NCCNCCO)ccc(NCCNCCO)c21 [MIT, mitoxantrone dihydrochloride]
IC50 [1, 15]: 0.035 µM
IC50 (NQO1-YFP H1299 cells; [16]): > 10 µM
IC50 (KYSE70 cells; [19]): 0.00324 µM
IC50 (KYSE70 cells; [17]): 0.00584 µM
IC50 (KYSE180 cells; Homo sapiens, KYSE-180, 72 h, read-out: Cell death (IC50, μM)): 0.00522 µM
IC50 (KYSE180 cells; [18]): 0.00457 µM
Expression of nuclear NRF2 and cytoplasmic NQO1 ([2]; KYSE70 cells): inhibited the expression of nuclear NRF2 and cytoplasmic NQO1 in a dose- and time-dependent manner
Expression of nuclear NRF2 and cytoplasmic NQO1 [4]: inhibited the expression of nuclear NRF2 and cytoplasmic NQO1 in a dose- and time-dependent manner
Overall mRNA expression level of human NRF2 target genes [5]: significantly reduced
NFE2L2 mRNA and NRF2 target genes (AKR1B10, AKR1C2, AKR1C3, PGD, SLC7A11, TKT) by qPCR [6]: downregulation
ABCG2 and TOP2A expression [7]: increased
Global translation (global translation): Neither PYR (10 μM) nor MIT (20 nM) inhibited global translation
NRF2-ARE binding activity (NRF2-ARE binding): did not observe any changes
Effect on NRF2 half-life (NRF2 (NRF2^Mut-KYSE180)): shortened NRF2 half-life
Effect on NRF2 half-life (NRF2 (NRF2^WT-KYSE450)): not changed
Cmax in the plasma [8]: 6.43 ± 2.43 µg/mL
Cmax ([8]; read-out: Cmax in the plasma): 12.4 ± 4.7 µM

CC(C)NC[C@H](O)c1ccc(O)c(O)c1 [Isoproterenol bitratrate]
IC50 [1, 9]: 0.43 µM
IC50 (NQO1-YFP H1299 cells; [10]): > 10 µM
IC50 (KYSE70 cells; [11]): > 10 µM
IC50 (KYSE70 cells; [12]): 4.9 µM
IC50 (KYSE180 cells; [13]): > 10 µM
IC50 (KYSE180 cells; [14]): > 10 µM

Nc1nc(N)c2nc(-c3ccccc3)c(N)nc2n1 [Triamterene]
IC50 [1, 15]: 0.72 µM
IC50 (NQO1-YFP H1299 cells; [16]): 3.7 µM
IC50 (KYSE70 cells; [19]): > 10 µM
IC50 (KYSE70 cells; [17]): 7.7 µM
IC50 (KYSE180 cells; [18]): > 10 µM

CC(C)NCC(O)c1ccc(O)c(O)c1 (stereo not shown) [Isoproterenol hydrochloride]
IC50 [1, 15]: 0.84 µM
IC50 (NQO1-YFP H1299 cells; [16]): > 10 µM
IC50 (KYSE70 cells; [19]): > 10 µM
IC50 (KYSE70 cells; [17]): 5.2 µM
IC50 (KYSE180 cells; [18]): > 10 µM
